# In the library only some 2.3% were active in any assay of this set; here they are far more common.
# EWS-Fli block – EWS/Fli-driven NR0B1 reporter inhibitors, primary screen, A673 cells, NR0B1 luciferase, luminescence, MLPCN library. hit rate 0.67% among 350,000. viability-normalised. inhibition, % at 12.6 µM;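 active = mean inhibition of at least 50% after viability correction, with every replicate also passing that limit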;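 also: firefly luciferase signal divided by Alamar Blue viability fluorescence both relative to DMSO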
# PGC1a acetyl inh – inhibitors of PGC1a acetylation signal, primary screen, cell-based, U2OS, AlphaScreen, inhibitor mode; AlphaScreen anti-acetyl-lysine; with virally co-expressed GCN5 acetyltransferase; inhibition, % at 15.6 µM; hit rate 0.17% among 350,000; AID 651687, 2012;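 active = every replicate shows inhibition of at least 40%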;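 also: 0% = neutral control wells and 100% = positive control wells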
# PAX8 reporter – inhibitors of PAX8-driven TPO luciferase reporter, primary screen, RMG-I cells, single concentration. AID 652154, 2013. hit rate 1.2% among 360,000. SteadyGlo, 24 h. inhibition, % at 12.6 µM;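 active = mean replicate inhibition at least 60% with every replicate also reaching 60%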;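 also: luciferase light reporting Pax8 driven TPO promoter activity; plate controls were median of neutral control wells for no effect and mitoxantrone controls for full effect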
# FN deposit inh – inhibitors of fibronectin matrix deposition, primary screen, AH1F cells, Alexa488-fibronectin fluorescence, plate reader; AH1F fibroblasts, overnight; inhibition, % at 12.6 µM; hit rate 0.086% among 350,000; AID 743247, 2014;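 active = mean inhibition across replicates of 30% or more, regardless of how many single replicates reach that level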;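 also: positive control wells lacked labelled fibronectin entirely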
#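 Assay system: AH1F fibroblasts / Quantity: 10000 cells per well / Medium: DMEM plus 2% serum, read in PBS / Reagent: labelled fibronectin 24 nM / Dosing: single dose, pinned / Times: 1 h cell attachment, overnight exposure to compound and label / Signal: fluorescence, ex 485 nm, em 525 nm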
# HIV Env fusion – inhibitors of HIV-1 Env-driven cell-cell fusion, primary screen, HeLa-JRFL effector, CEM21 target cells, luciferase; hit rate 1.1% among 360,000; AID 651610, 2012; inhibition, % at 12.3 µM;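 active = mean replicate inhibition score of at least 50 and every replicate individually at or above 50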;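 also: 0% = plate neutral controls and 100% = maraviroc near 300 nM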
# F508del corr – F508del CFTR correction, initial screen, CFBE line, single point; CFBE cells, YFP halide quenching; stimulated with forskolin plus potentiator P3; % fluorescence drop versus neutral controls; activity (quench increase), % at 7.58 µM; hit rate 0.36% among 350,000; AID 720511, 2013;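 active = mean added fluorescence quench of at least 8% versus neutral control, with both replicates also reaching 8%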;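 also: cells transiently co-express mutant CFTR-F508del with the halide-sensitive YFP; corrector assay measuring rescue of mutant channel to the surface after 24 h compound exposure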
# Active calls of the source: *; i = inactive; ? = inconclusive; · = not tested or not shown; [ ] = remark or other dose.
SMILES,EWS-Fli block,PGC1a acetyl inh,PAX8 reporter,FN deposit inh,HIV Env fusion,F508del corr
NC(=O)CC(NC(=O)c1ccc(Br)cc1)c1ccc(N2CCC(Cc3ccccc3)CC2)c([N+](=O)[O-])c1 (stereo unspecified),9,11,11,-5,22,-2
COc1ccc(S(=O)(=O)Nc2ccc3c(c2)C(=O)N([C@@H](C)CO)C[C@H](C)[C@@H](CN(C)C(=O)Nc2ccc(C(F)(F)F)cc2)OCCCC[C@@H](C)O3)cc1,5,-10,84*,-8,9[16.7 µM],4
CN(C)CC(=O)N1CC2(C1)[C@H](c1ccccc1)[C@H](CO)N2C(=O)C1CCC1,2,-1,4,-3,-15[16.7 µM],2
CN(C)c1ccc(/C=C/c2ccc3ccccc3n2)cc1,·,-7,·,·,·,·
CCCC(=O)NC1=C(Cl)C(=O)c2ccccc2C1=O,27,·,103*,1,36,45*
c1ccc(-c2ccc3c(n2)CCCN3Cc2ccccn2)cc1,-87,·,-164,6,61*,-2
CCCCCCC[N+](CC)(CC)CCCCc1ccc(Cl)cc1,19,14,87*,-8,6,0
C[C@H](CO)N1C[C@H](C)[C@@H](CN(C)Cc2ccc(Oc3ccccc3)cc2)Oc2c(NC(=O)CCCCCC(=O)Nc3ccccc3N)cccc2C1=O,27,-20,63*,·,·,4
CC(C)NC(=O)Nc1ccc2c(c1)CC(=O)N([C@@H](C)CO)C[C@@H](C)[C@H](CN(C)C(=O)Nc1ccccc1)O2,-5,9,19,·,23[16.7 µM],-1
CC1=NC(=O)C(N=Nc2ccccc2)N1c1ccccc1 (stereo unspecified),·,-1,·,·,·,·
Fc1ccc(-c2ccc3c(n2)CCCN3Cc2ccccn2)cc1,-90,·,-146,5,-50,0
C[C@@H]1CN([C@@H](C)CO)C(=O)c2cc(NC(=O)Cc3ccccc3)ccc2O[C@@H](C)CCCCO[C@H]1CN(C)Cc1ccc(C(F)(F)F)cc1,16,15,76*,·,64*[16.7 µM],0
Cc1cc(Cl)n2c(nc3ccccc32)c1C#N,24,·,55,-1,-56,-4
C[C@@H]1CN([C@H](C)CO)C(=O)c2cc(NS(=O)(=O)c3cccs3)ccc2O[C@@H](C)CCCCO[C@H]1CN(C)Cc1ccc(C(=O)O)cc1,22,9,-36,·,·,3
COc1ccc2c(c1)C(SCC(=O)NCCc1ccc(Cl)cc1)CC(C)(C)O2 (stereo unspecified),6,-1,13,11,63*,0
C/C=C/c1cnc2c(c1)C(=O)N([C@@H](C)CO)C[C@H](C)[C@@H](CN(C)S(=O)(=O)c1ccc(OC)cc1)O2,-4,-5,·,·,27[16.7 µM],2
O=c1cc(-c2ccc(O)c(O)c2)oc2ccc3ccccc3c12,62*,·,-20,·,i,8
COc1ccc2c3c([nH]c2c1)[C@@H](CO)N(Cc1ccccn1)CC31CCN(C(C)=O)CC1,12,-4,·,-8,·,-1
O=C(N[C@H](Cc1ccccc1)C(=O)N1CCN(Cc2ccccn2)CC1)[C@H]1O[C@@H](n2ccc(=O)[nH]c2=O)[C@H](O)[C@@H]1O,-11,·,-6,1,?,-1
Cc1ccc(-c2ccc3c(c2)O[C@H](CN(C)Cc2cccnc2)[C@@H](C)CN([C@@H](C)CO)S3(=O)=O)cc1,35,-1,·,-15,21[16.7 µM],-1
CCOC(=O)C1=C(C)Nc2ccccc2N=C1NC(=O)c1oc2ccccc2c1COC,-8,3,65*,7,·,-3
C=C(C)C(=O)OC1(C(F)(F)F)Oc2cc(C)ccc2NC1=O (stereo unspecified),·,-23,93*,-8,2,·
CO[C@H](CN(C)C(=O)c1ccccc1F)[C@@H](C)CN([C@H](C)CO)S(=O)(=O)c1ccc(C)cc1,-8,-15,·,-6,·,0
C[C@@H]1CN([C@H](C)CO)C(=O)c2cc(NC(=O)Nc3cccc4ccccc34)ccc2O[C@@H](C)CCCCO[C@@H]1CN(C)S(=O)(=O)c1ccccc1,·,·,·,-9,·,·
CC(C)(C)[C@@H]1CCC(=O)N(CC[C@H](Sc2ccc(Br)cc2)c2ccccc2)CC1,16,·,24,-14,67*,2
SMILES,EWS-Fli block,PGC1a acetyl inh,PAX8 reporter,FN deposit inh,HIV Env fusion,F508del corr
O=C(Nc1cccc(F)c1)N1CC(=O)N2[C@H](C1)[C@H](c1ccc(-c3ccccc3)cc1)[C@@H]2CO,-7,7,-9,·,·,-1
CCOc1ccc(-n2c(-c3ccccc3)c[n+]3c2CCC3)cc1,30,-9,82*,4,30,-3
CC(C)(C)c1ccc(C(=O)CCCSC2=C(C#N)C(c3ccco3)C3=C(CCCC3=O)N2)cc1 (stereo unspecified),·,-13,31,-4,79*,·
C[C@@H]1CN([C@@H](C)CO)C(=O)c2c(c3ccccc3n2C)-c2ccccc2CO[C@H]1CN(C)C(=O)Cc1ccccc1,-7,4,3,1,37[16.7 µM],-1
CN(C)CCCN(C(=O)COc1ccc(Cl)cc1)c1nc2cc3c(cc2s1)OCO3,61*,13,7,5,1,-2
CC(CC(=O)O)CC(=O)Nc1cc(C(F)(F)F)cc(C(F)(F)F)c1 (stereo unspecified),6,9,0,7,3,-3
Cc1ccc(C(=O)Nc2ccc(C(=O)/C=C/c3cccs3)cc2)cc1,·,-3,-128,2,-39,·
O=C(c1ccncc1)N1CC(=O)N2[C@H](CO)[C@@H](c3ccc(-c4ccccc4)cc3)[C@@H]2C1,-5,8,-16,·,·,-1
COc1cccc(C2c3cc4c(cc3OC(NNC(N)=O)C2C)OCO4)c1O (stereo unspecified),41,-1,41,9,-77,8.9*
C/C(=C\c1ccc(N)cc1)c1nc2ccccc2[nH]1,-121,7,-158,2,-134,2
O=C1CN(C(=O)Cn2ncc(Cl)c(Cl)c2=O)c2ccccc2N1,21,-74,95*,8,-170,0
N#Cc1cccc(-c2ccc3c(c2)[C@H]2[C@H](CCN2S(=O)(=O)c2ccccc2F)[C@@H](CO)N3)c1,7,-4,-18,12,·,2
C[C@@H]1CCCCO[C@H](CN(C)C(=O)Nc2ccc(C(F)(F)F)cc2)[C@@H](C)CN([C@@H](C)CO)C(=O)c2cc(NC(=O)Nc3ccccc3)ccc2O1,-11,9,93*,-9,20[16.7 µM],-4
O=C(Nc1ccc2oc(-c3ccncc3)nc2c1)c1ccc([N+](=O)[O-])o1,62*,·,32,15,-427,-7

# Assay outcomes (PubChem BioAssay)
